Measurements: ChEMBL document CHEMBL1938299, “Quinolinone-based agonists of S1P₁: use of a N-scan SAR strategy to optimize in vitro and in vivo activity” (Bioorg Med Chem Lett, 2012)
≈ marks a conversion by molar mass, not a printed value.

Key:
[1] = Solubility of the compound in 0.010 M aqueous hydrogen chloride at pH 7.4; format: physicochemical; settings: in the assay text read “hydrogen chloride” for “hydrogen chloride at pH 7.4”
Method in brief: (§1)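 Compound solubility measured separately in 0.010 M aqueous HCl, in PBS at pH 7.4, and in simulated intestinal fluid.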

[2] = Solubility of the compound in phosphate-buffered saline at pH 7.4; format: physicochemical; method in brief: as §1
[3] = Solubility of the compound in simulated intestinal fluid at pH 7.4; format: physicochemical; method in brief: as §1
[4] = Apparent permeability of the compound in pig LLC-PK1 cells; format: ADME, cell-based, Sus scrofa
Method in brief: (§2)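 LLC-PK1 porcine proximal tubule cell monolayers; apparent permeability (Papp) of test compound through the cells measured, along with efflux ratio.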

Rattus norvegicus [5] = test: Immunosuppressive activity in Lewis rat assessed as reduction in circulating peripheral lymphocyte count at 1 mg/kg, po after 24 hrs relative to control; format: functional; design: scale not given: the % may be the effect or the level left
Method in brief: (§3)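 Female Lewis rats (N = 5/group) given a single oral dose (0.30, 1.0 or 3.0 mg/kg) in 20% Captisol or HPBCD, 1% HPMC, 1% Pluronic F68, pH 2.0 with MSA. At 24 h, blood lymphocytes were counted as percent of vehicle control and total plasma compound measured. Significance by ANOVA/Dunnett's test versus vehicle.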

[6] = Plasma concentration in Lewis rat at 1 mg/kg, po after 24 hrs; format: ADME, organism-based; design: dose 1 mg/kg, route oral; method in brief: as §3
[7] = molecular target: T1, Sphingosine 1-phosphate receptor 3 (Homo sapiens, UniProt Q99500); test: Agonist activity at human S1P3 receptor expressed in CHO-K1 cells co-expressing Gq/i5 G-protein assessed as calcium mobilization by FLIPR assay; format: functional, cell-based
T1 sequence (Q99500 whole entry): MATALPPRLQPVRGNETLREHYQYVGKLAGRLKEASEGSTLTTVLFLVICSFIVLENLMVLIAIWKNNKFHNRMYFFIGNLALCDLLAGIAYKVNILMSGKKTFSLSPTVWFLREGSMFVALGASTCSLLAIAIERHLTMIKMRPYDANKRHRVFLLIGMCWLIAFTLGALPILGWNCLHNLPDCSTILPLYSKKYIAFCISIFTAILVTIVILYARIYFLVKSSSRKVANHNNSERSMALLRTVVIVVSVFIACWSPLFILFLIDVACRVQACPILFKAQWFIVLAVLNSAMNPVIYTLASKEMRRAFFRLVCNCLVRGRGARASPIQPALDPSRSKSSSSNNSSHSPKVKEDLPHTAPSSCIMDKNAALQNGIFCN

[8] = molecular target: T2, Sphingosine 1-phosphate receptor 1 (Homo sapiens, UniProt P21453); test: Agonist activity at human S1P1 receptor expressed in human U2OS cells co-expressing eGFP assessed as receptor internalization into cytoplasm using Hoechst dye staining relative to 1-(4-(6-benzylbenzofuran-2-yl)-3- fluorobenzyl)azetidine-3-carboxylic acid; format: functional, cell-based
T2 sequence (P21453 whole entry): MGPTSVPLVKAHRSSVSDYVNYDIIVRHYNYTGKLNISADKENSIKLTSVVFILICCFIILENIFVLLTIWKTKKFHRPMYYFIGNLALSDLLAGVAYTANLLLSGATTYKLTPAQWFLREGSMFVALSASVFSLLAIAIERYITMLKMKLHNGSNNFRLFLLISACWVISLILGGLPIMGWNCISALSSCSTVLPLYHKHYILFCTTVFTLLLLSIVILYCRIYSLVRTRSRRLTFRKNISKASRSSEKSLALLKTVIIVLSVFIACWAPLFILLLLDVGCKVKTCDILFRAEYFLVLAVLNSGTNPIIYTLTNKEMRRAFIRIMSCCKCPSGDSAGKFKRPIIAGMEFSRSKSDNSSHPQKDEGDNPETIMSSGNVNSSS

[9] = molecular target: T2, Sphingosine 1-phosphate receptor 1; test: Agonist activity at human S1P1 receptor expressed in human U2OS cells co-expressing eGFP assessed as receptor internalization into cytoplasm using Hoechst dye staining; format: functional, cell-based
[10] = Efflux ratio of permeability in pig LLC-PK1 cells; format: ADME, cell-based, Sus scrofa; method in brief: as §2
[11] = Intrinsic clearance in rat liver microsomes assessed per mg of protein after 30 mins; format: ADME, Microsome; settings: read-out: CLH
Method in brief: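 Test compound incubated with rat liver microsomes for 30 min. Percent turnover measured and used to estimate intrinsic clearance.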

[12] = Plasma protein binding in rat; format: ADME, cell-free; settings: read-out: PPB (converted)
Method in brief: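 Rat plasma protein binding measured in vitro, with bound and free compound separated by ultracentrifugation; reported as percent bound.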

[13] = (§4) Clearance in Sprague-Dawley rat at 1 mg/kg, iv; format: ADME, organism-based; design: dose 1 mg/kg, route intravenous; settings: Sprague-Dawley, in vivo
Method in brief: (§5)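 Single intravenous dose of 1 mg/kg in DMSO vehicle to male Sprague–Dawley rats (N = 3/group). Clearance, steady-state volume of distribution and half-life were determined from plasma levels.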

[14] = Volume of distribution at steady state in Sprague-Dawley rat at 1 mg/kg, iv; format: ADME, organism-based; design: dose 1 mg/kg, route intravenous; settings: in vivo, read-out: Vdss; method in brief: as §5
[15] = Half life in Sprague-Dawley rat at 1 mg/kg, iv; format: ADME, organism-based; design: dose 1 mg/kg, route intravenous; settings: in vivo; method in brief: as §5
[16] = (§6) AUC (0 to 24 hrs) in Sprague-Dawley rat at 3 mg/kg, po; format: ADME, organism-based, Plasma; design: time < 24 hr, dose 3 mg/kg, route oral; settings: Sprague-Dawley, plasma
[17] = (§7) Oral bioavailability in Sprague-Dawley rat at 3 mg/kg; format: ADME, organism-based; settings: Sprague-Dawley, in vivo
Method in brief: (§8)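 Bioavailability in male Sprague–Dawley rats (N = 3/group), calculated from AUC0–∞ values obtained after a 1 mg/kg iv dose (DMSO vehicle) and a 3 mg/kg po dose (20% Captisol, 1% HPMC, 1% pluronic F68, pH 2.0 with MSA).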

[18] = AUC (0 to 24 hrs) in Sprague-Dawley rat at 100 mg/kg, po; format: ADME, organism-based; design: time < 24 hr, dose 100 mg/kg, route oral; settings: plasma
[19] = Plasma concentration in Lewis rat at 0.3 mg/kg, po after 24 hrs; format: ADME, organism-based; design: dose 0.3 mg/kg, route oral; method in brief: as §3
[20] = Plasma concentration in Lewis rat at 3 mg/kg, po after 24 hrs; format: ADME, organism-based; design: dose 3 mg/kg, route oral; method in brief: as §3
Rattus norvegicus [21] = test: Immunosuppressive activity in po dosed Lewis rat assessed as reduction in circulating peripheral lymphocyte count after 24 hrs; format: functional, organism-based; method in brief: as §3
Rattus norvegicus [22] = test: Immunosuppressive activity in Lewis rat assessed as reduction in circulating peripheral lymphocyte count at 3 mg/kg, po after 24 hrs relative to control; format: functional; design: scale not given: the % may be the effect or the level left; method in brief: as §3
[23] = molecular target: T1, Sphingosine 1-phosphate receptor 3; test: Agonist activity at human S1P3 receptor expressed in CHO-K1 cells co-expressing Gq/i5 G-protein assessed as calcium mobilization by FLIPR assay relative to S1P; format: functional, cell-based
Method in brief: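 Ca2+ mobilization in CHO-K1 cells expressing hS1P3 and a chimeric Gq/i5 G-protein. Efficacy expressed as % relative to S1P; compounds not reaching >10% of control activity reported as greater than the highest concentration tested.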

Rattus norvegicus [24] = test: Ratio of AUC (0 to 24 hrs) at 100 mg/kg, po to AUC (0 to 24 hrs) at 3 mg/kg, po in Sprague-Dawley rat; format: ADME, organism-based; settings: in vivo
Method in brief: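 Male Sprague–Dawley rats (N = 3/group) each received a single oral dose of 3 or 100 mg/kg, in 20% Captisol, 1% HPMC, 1% Pluronic F68, adjusted to pH 2.0 with MSA.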

Rattus norvegicus [25] = test: Immunosuppressive activity in Lewis rat assessed as reduction in circulating peripheral lymphocyte count at 30 mg/kg, po after 24 hrs relative to control; format: functional; design: scale not given: the % may be the effect or the level left
[26] = Plasma concentration in Lewis rat at 30 mg/kg, po after 24 hrs; format: ADME, organism-based; design: dose 30 mg/kg, route oral
Rattus norvegicus [27] = test: as §4; format: ADME, organism-based; design: dose 1 mg/kg, route intravenous; settings: in vivo; method in brief: as §5
Rattus norvegicus [28] = test: as §6; format: ADME, organism-based, Plasma; design: time < 24 hr, dose 3 mg/kg, route oral; settings: in vivo, 24 h
Rattus norvegicus [29] = test: as §7; format: ADME, organism-based; settings: in vivo; method in brief: as §8

Row | Compound | solubility [1] | solubility [2] | solubility [3] | Papp [4] | concentration at 24 h [6] | EC50 [7] | Efficacy [8] | EC50 [9] | efflux ratio [10] | microsomal CLint [11] | fraction unbound [12] | Vd [14] | half-life [15] | AUC(0-t) at 24 h [18] | concentration at 24 h [19] | concentration at 24 h [20] | Ratio AUC (Rattus norvegicus [24]) | Activity (Rattus norvegicus [5]) | Activity (Rattus norvegicus [21]) | Activity (Rattus norvegicus [22]) | also measured
1 | COc1ccncc1C(=O)NC(=O)Nc1ccc(-c2ccccc2)c(C(F)(F)F)c1 | 17 µg/mL (≈ 40.9 µM) | 6.6 µg/mL (≈ 15.9 µM) | 16 µg/mL (≈ 38.5 µM) | 2.3 ×10⁻⁶ cm/s | 63 ng/mL | > 25000 nM |  |  |  |  |  |  |  |  |  |  |  | -78% |  |  | 
2 | CCCCCCCCc1ccc(CCC(N)(CO)CO)cc1 |  |  |  |  |  |  | 115% |  |  |  |  |  |  |  |  |  |  |  |  |  | 
3 | CCCCCCCCCCCCC/C=C/[C@@H](O)[C@@H](N)COP(=O)(O)O |  |  |  |  |  |  | 91% | 18 nM |  |  |  |  |  |  |  |  |  |  |  |  | 
4 | FC(F)(F)c1cccc(-c2noc(-c3cc(-c4ccccc4)c(C(F)(F)F)s3)n2)c1 |  |  |  |  |  | > 25000 nM | 86% |  |  |  |  |  |  |  |  |  |  |  |  |  | Activity (Rattus norvegicus [25]): -66%; concentration at 24 h [26]: 1100 ng/mL
5 | Cn1cc(C(=O)Nc2ccc(-c3ccccc3)c(C(F)(F)F)n2)c(=O)c2cnccc21 | < 1 µg/mL | 2.4 µg/mL (≈ 5.66 µM) | 10 µg/mL (≈ 23.6 µM) | 6.7 ×10⁻⁶ cm/s | 130 ng/mL | > 2500 nM | 120% | 20 nM | 1 | < 14 µL/min/mg | 0.02 | 5.1 L/kg | 24 h | 130000 ng·h/mL | 47 ng/mL | 640 ng/mL | 11 | -67% | Dose-dependent effect | -76% | clearance [13]: 2.5 mL/min/kg; AUC(0-t) at 24 h [16]: 12000 ng·h/mL; bioavailability [17]: 110%
6 | Cn1cc(C(=O)Nc2ccc(-c3ccccc3)c(C(F)(F)F)c2)c(=O)c2cnccc21 | < 1 µg/mL | < 1 µg/mL | 4.9 µg/mL (≈ 11.6 µM) | 5.7 ×10⁻⁶ cm/s | 350 ng/mL | > 2500 nM | 100% | 24 nM | 0.8 | < 14 µL/min/mg | 0.08 | 9.2 L/kg | 41 h | 31000 ng·h/mL | 96 ng/mL | 1100 ng/mL | 6 | -64% | Dose-dependent effect | -64% | CL (Rattus norvegicus [27]): 2.67 mL/min/kg; AUC (Rattus norvegicus [28]): 5100 ng·h/mL; F (Rattus norvegicus [29]): 95%

More lines, main results first:

Row | solubility [1] | solubility [2] | solubility [3] | Papp [4] | concentration at 24 h [6] | EC50 [7] | Efficacy [8] | EC50 [9] | efflux ratio [10] | microsomal CLint [11] | fraction unbound [12] | Vd [14] | half-life [15] | AUC(0-t) at 24 h [18] | concentration at 24 h [19] | concentration at 24 h [20] | Ratio AUC (Rattus norvegicus [24]) | Compound | Activity (Rattus norvegicus [5]) | Activity (Rattus norvegicus [21]) | Activity (Rattus norvegicus [22]) | also measured
7 | 1.3 µg/mL (≈ 3.08 µM) | < 1 µg/mL | 11 µg/mL (≈ 26 µM) | 1.2 ×10⁻⁶ cm/s | 18 ng/mL | 1500 nM | 110% | 70 nM | 0.4 | < 14 µL/min/mg | 0.03 | 11 L/kg | 15 h | 5800 ng·h/mL | 5.5 ng/mL | 48 ng/mL | 4.7 | Cn1cc(C(=O)Nc2ccc(-c3ccccc3)c(C(F)(F)F)c2)c(=O)c2ccccc21 | -3% | Dose-dependent effect | -51% | clearance [13]: 15.5 mL/min/kg; AUC(0-t) at 24 h [16]: 1200 ng·h/mL; bioavailability [17]: 60%; Efficacy [23]: 92%
8 | < 1 µg/mL | < 1 µg/mL | 5.9 µg/mL (≈ 13.9 µM) | 2.2 ×10⁻⁶ cm/s |  | > 2500 nM | 100% | 190 nM | 1.7 | < 14 µL/min/mg |  |  |  |  |  |  |  | Cn1cc(C(=O)Nc2ccc(-c3ccccc3)c(C(F)(F)F)c2)c(=O)c2cccnc21 |  |  |  | 
9 |  |  |  | < 1 ×10⁻⁶ cm/s |  | > 2500 nM | 59% | 1100 nM |  | < 14 µL/min/mg |  |  |  |  |  |  |  | Cn1cc(C(=O)Nc2cc(C(F)(F)F)c(-c3ccccc3)cn2)c(=O)c2ccccc21 |  |  |  | 
10 | < 1 µg/mL | < 1 µg/mL | 13 µg/mL (≈ 30.7 µM) | 11 ×10⁻⁶ cm/s |  | > 2500 nM | 170% | 2900 nM | 1.9 | < 14 µL/min/mg |  |  |  |  |  |  |  | Cn1cc(C(=O)Nc2cnc(-c3ccccc3)c(C(F)(F)F)c2)c(=O)c2ccccc21 |  |  |  | 
